Reference: ChEMBL document CHEMBL4813962, “Design, synthesis and biological evaluation of sulfamoylphenyl-quinazoline derivatives as potential EGFR/CAIX dual inhibitors” (Eur J Med Chem, 2021)
Activity calls are given as the source filed them. The rule behind the calls is not given here.

What was measured:
[1] = target: Epidermal growth factor receptor (Homo sapiens, UniProt P00533, T790M)
[2] = target: T1, Epidermal growth factor receptor (Homo sapiens, UniProt P00533)
A-431 = test: cells; format: functional, cell-based; details: Homo sapiens, A-431, 72 h
A549 [3] = test: cells; format: functional, cell-based; details: Homo sapiens, A549, 72 h
NCI-H1975 [4] = test: Antiproliferative activity against human NCI-H1975 cells assessed as reduction in cell viability incubated for 72 hrs by MTT assay; format: functional, cell-based; details: NCI-H1975, 72 h
NCI-H1975 [5] = test: Downregulation of carbonic anhydrase in human NCI-H1975 cells at 2 uM incubated for 24 hrs in hypoxic condition by Western blot analysis; format: functional, cell-based
Procedure, shortened: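 H1975 cells treated 24 h under hypoxia (1% O2, 94% N2, 5% CO2, 37 °C), with untreated cells as negative control. Lysed on ice for 30 min, spun at 20 000 g (4 °C, 10 min), protein measured by BCA. Equal protein run on 12% SDS-PAGE and moved to PVDF. Blocked in 5% milk/TBST, anti-CAIX overnight at 4 °C, peroxidase secondary 2 h, chemiluminescent detection.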

L02 = test: cells; format: functional, cell-based; details: Homo sapiens, L02, 72 h
NCI-H1975 [6] = test: Cytotoxicity against human NCI-H1975 cells assessed as reduction in cell viability incubated for 72 hrs under hypoxic condition by MTT assay; format: functional, cell-based; details: NCI-H1975, 72 h
Procedure, shortened: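 H1975 cells grown in medium with 10% FBS and penicillin/streptomycin under hypoxia (1% O2, 94% N2, 5% CO2) at 37 °C. Compounds dissolved in DMSO and diluted in medium, final DMSO below 0.4%. Incubated 72 h at 37 °C, then MTT (5 mg/mL) for 4 h. Formazan dissolved in DMSO and OD read at 570/630 nm. IC50 from three parallel experiments.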

Carbonic anhydrase 9 [7] = target: T2, Carbonic anhydrase 9 (Homo sapiens, UniProt Q16790)
Carbonic anhydrase 2 = Carbonic anhydrase 2 (Homo sapiens, UniProt P00918); test: Inhibition of human carbonic anhydrase 2 using p-nitrophenyl acetate as substrate by UV-VIS spectrophotometric analysis
NCI-H1975 [8] = test: Induction of apoptosis in human NCI-H1975 cells assessed as necrotic cells at 2 uM incubated for 24 hrs by annexin V-FITC and propidium iodide based flow cytometry analysis (reference value: 0.455 %); format: functional
NCI-H1975 [9] = test: Induction of cell cycle arrest in human NCI-H1975 cells assessed as G2/M phase at 2 uM incubated for 24 hrs by propidium iodide based flow cytometry analysis (reference value: 14.74 %); format: functional
NCI-H1975 [10] = test: Induction of cell cycle arrest in human NCI-H1975 cells assessed as G1 phase at 2 uM incubated for 24 hrs by propidium iodide based flow cytometry analysis (reference value: 60.76 %); format: functional
NCI-H1975 [11] = test: Induction of apoptosis in human NCI-H1975 cells assessed as viable cells at 2 uM incubated for 24 hrs by annexin V-FITC and propidium iodide based flow cytometry analysis (reference value: 93.2 %); format: functional; details: read-out: Activity
NCI-H1975 [12] = test: Induction of apoptosis in human NCI-H1975 cells assessed as late apoptotic cells at 2 uM incubated for 24 hrs by annexin V-FITC and propidium iodide based flow cytometry analysis (reference value: 4.98 %); format: functional
NCI-H1975 [13] = test: Induction of apoptosis in human NCI-H1975 cells assessed as early apoptotic cells at 2 uM incubated for 24 hrs by annexin V-FITC and propidium iodide based flow cytometry analysis (reference value: 1.34 %); format: functional
NCI-H1975 [14] = test: Induction of cell cycle arrest in human NCI-H1975 cells assessed as S phase at 2 uM incubated for 24 hrs by propidium iodide based flow cytometry analysis (reference value: 24.50 %); format: functional
A549 [15] = test: Cytotoxicity against human A549 cells assessed as reduction in cell viability incubated for 72 hrs under hypoxic condition by MTT assay; format: functional, cell-based; details: A549, 72 h
Procedure, shortened: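 A549 cells given compound for 72 h at 37 °C in hypoxia (1% O2, 94% N2, 5% CO2). Compounds taken up in DMSO and diluted in medium, final DMSO below 0.4%. MTT then added for 4 h, formazan dissolved in DMSO, absorbance read at 570/630 nm. IC50 from three parallel experiments.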

NCI-H1975 [16] = test: Downregulation of carbonic anhydrase 9 in human NCI-H1975 cells incubated for 24 hrs in hypoxic condition by Western blot analysis; format: functional, cell-based
Procedure, shortened: (§1)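 Lysates cleared at 20 000 g, protein quantified by BCA, equal amounts run on 12% SDS-PAGE and blotted to PVDF. Probed overnight at 4 °C for CAIX and HIF-1α, chemiluminescent detection.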

NCI-H1975 [17] = test: Antimigratory activity in human NCI-H1975 cells assessed as reduction in cell migration incubated for 24 hrs by wound healing assay; format: functional, cell-based; details: dose 0.5-1 µM
Procedure, shortened: (§2)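 H1975 monolayer scratched with pipette tip, washed twice with PBS, then kept in serum-free medium with test compound at 0.5 or 1.0 µM; untreated control got medium only. Wound photographed by inverted microscope after 24 h and wound area traced. Migration rate = (0 h wound area − […] wound area)/0 h wound area.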

NCI-H1975 [18] = test: Induction of apoptosis in human NCI-H1975 cells assessed as viable cells at 5 uM incubated for 24 hrs by annexin V-FITC and propidium iodide based flow cytometry analysis (reference value: 93.2 %); format: functional; details: read-out: Activity
NCI-H1975 [19] = test: Antimigratory activity in human NCI-H1975 cells assessed as cell migration at 1 uM incubated for 24 hrs by wound healing assay (reference value: 51.2 %); format: functional
Procedure, shortened: as §2

[20] = target: T1, Epidermal growth factor receptor; test: Inhibition of EGFR in human NCI-H1975 cells assessed as reduction in ERK phosphorylation incubated for 24 hrs by Western blot analysis; format: cell-based; details: dose 2-5 µM
Procedure, shortened: (§3)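 H1975 cells exposed to 2 or 5 µM compound for 24 h under normoxia. Lysates made on ice, protein measured by BCA, equal amounts separated on 12% SDS-PAGE and moved to PVDF. Blots blocked in 5% milk/TBST, incubated overnight at 4 °C with antibodies to EGFR/p-EGFR, AKT/p-AKT and ERK/p-ERK, and developed by chemiluminescence.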

NCI-H1975 [21] = test: Induction of apoptosis in human NCI-H1975 cells assessed as necrotic cells at 5 uM incubated for 24 hrs by annexin V-FITC and propidium iodide based flow cytometry analysis (reference value: 0.455 %); format: functional
Carbonic anhydrase 9 [22] = target: T2, Carbonic anhydrase 9; test: Downregulation of carbonic anhydrase 9 in human NCI-H1975 cells assessed as reduction in HIF-1alpha incubated for 24 hrs in hypoxic condition by Western blot analysis; format: cell-based
Procedure, shortened: as §1

[23] = target: T1, Epidermal growth factor receptor; test: Inhibition of EGFR in human NCI-H1975 cells assessed as reduction in EGFR phosphorylation incubated for 24 hrs by Western blot analysis; format: cell-based; details: dose 2-5 µM
Procedure, shortened: as §3

NCI-H1975 [24] = test: Induction of apoptosis in human NCI-H1975 cells incubated for 24 hrs by annexin V-FITC and propidium iodide based flow cytometry analysis; format: functional, cell-based; details: dose 2-5 µM
NCI-H1975 [25] = test: Induction of cell cycle arrest in human NCI-H1975 cells assessed as S phase at 5 uM incubated for 24 hrs by propidium iodide based flow cytometry analysis (reference value: 24.50 %); format: functional
NCI-H1975 [26] = test: Induction of cell cycle arrest in human NCI-H1975 cells assessed as G1 phase at 5 uM incubated for 24 hrs by propidium iodide based flow cytometry analysis (reference value: 60.76 %); format: functional
NCI-H1975 [27] = test: Induction of apoptosis in human NCI-H1975 cells assessed as late apoptotic cells at 5 uM incubated for 24 hrs by annexin V-FITC and propidium iodide based flow cytometry analysis (reference value: 4.98 %); format: functional
NCI-H1975 [28] = test: Induction of cell cycle arrest in human NCI-H1975 cells assessed as G2/M phase at 5 uM incubated for 24 hrs by propidium iodide based flow cytometry analysis (reference value: 14.74 %); format: functional
NCI-H1975 [29] = test: Induction of cell cycle arrest in human NCI-H1975 cells incubated for 24 hrs by propidium iodide based flow cytometry analysis; format: functional; details: dose 2-5 µM
NCI-H1975 [30] = test: Induction of apoptosis in human NCI-H1975 cells assessed as early apoptotic cells at 5 uM incubated for 24 hrs by annexin V-FITC and propidium iodide based flow cytometry analysis (reference value: 1.34 %); format: functional
[31] = target: T1, Epidermal growth factor receptor; test: Inhibition of EGFR in human NCI-H1975 cells assessed as reduction in AKT phosphorylation incubated for 24 hrs by Western blot analysis; format: cell-based; details: dose 2-5 µM
Procedure, shortened: as §3

T1 sequence (P00533 whole entry): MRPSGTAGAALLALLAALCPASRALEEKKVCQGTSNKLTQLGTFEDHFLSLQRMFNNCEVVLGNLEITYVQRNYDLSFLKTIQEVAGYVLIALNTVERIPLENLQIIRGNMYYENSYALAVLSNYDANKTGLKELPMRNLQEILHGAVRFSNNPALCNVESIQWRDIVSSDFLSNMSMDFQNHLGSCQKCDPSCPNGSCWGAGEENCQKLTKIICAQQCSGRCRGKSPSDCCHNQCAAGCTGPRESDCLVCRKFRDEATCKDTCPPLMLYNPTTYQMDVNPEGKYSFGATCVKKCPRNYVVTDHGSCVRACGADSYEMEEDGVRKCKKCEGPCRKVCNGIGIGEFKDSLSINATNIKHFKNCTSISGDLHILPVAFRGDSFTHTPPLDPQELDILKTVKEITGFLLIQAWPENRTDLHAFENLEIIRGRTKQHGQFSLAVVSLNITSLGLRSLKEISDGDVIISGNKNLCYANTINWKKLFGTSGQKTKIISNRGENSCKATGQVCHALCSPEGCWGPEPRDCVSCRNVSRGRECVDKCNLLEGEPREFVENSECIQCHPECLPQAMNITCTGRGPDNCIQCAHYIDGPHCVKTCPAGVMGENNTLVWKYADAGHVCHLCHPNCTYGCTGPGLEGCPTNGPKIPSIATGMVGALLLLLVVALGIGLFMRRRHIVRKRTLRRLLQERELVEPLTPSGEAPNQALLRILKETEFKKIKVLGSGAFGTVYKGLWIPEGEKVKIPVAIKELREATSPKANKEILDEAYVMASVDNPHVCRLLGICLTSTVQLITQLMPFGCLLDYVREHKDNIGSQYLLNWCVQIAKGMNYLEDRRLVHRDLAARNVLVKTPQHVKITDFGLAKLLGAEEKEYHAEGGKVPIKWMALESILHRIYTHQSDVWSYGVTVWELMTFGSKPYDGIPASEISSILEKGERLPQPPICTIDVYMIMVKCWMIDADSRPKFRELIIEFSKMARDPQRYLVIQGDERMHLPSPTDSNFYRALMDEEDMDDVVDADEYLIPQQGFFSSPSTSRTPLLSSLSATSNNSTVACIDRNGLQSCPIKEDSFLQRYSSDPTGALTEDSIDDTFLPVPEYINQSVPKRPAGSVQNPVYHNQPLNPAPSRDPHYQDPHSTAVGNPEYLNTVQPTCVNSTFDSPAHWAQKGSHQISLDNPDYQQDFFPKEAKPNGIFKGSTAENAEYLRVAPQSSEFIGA
Epidermal growth factor receptor (Homo sapiens, UniProt P00533, T790M), sequence (P00533 25-1210 T790M limits assumed): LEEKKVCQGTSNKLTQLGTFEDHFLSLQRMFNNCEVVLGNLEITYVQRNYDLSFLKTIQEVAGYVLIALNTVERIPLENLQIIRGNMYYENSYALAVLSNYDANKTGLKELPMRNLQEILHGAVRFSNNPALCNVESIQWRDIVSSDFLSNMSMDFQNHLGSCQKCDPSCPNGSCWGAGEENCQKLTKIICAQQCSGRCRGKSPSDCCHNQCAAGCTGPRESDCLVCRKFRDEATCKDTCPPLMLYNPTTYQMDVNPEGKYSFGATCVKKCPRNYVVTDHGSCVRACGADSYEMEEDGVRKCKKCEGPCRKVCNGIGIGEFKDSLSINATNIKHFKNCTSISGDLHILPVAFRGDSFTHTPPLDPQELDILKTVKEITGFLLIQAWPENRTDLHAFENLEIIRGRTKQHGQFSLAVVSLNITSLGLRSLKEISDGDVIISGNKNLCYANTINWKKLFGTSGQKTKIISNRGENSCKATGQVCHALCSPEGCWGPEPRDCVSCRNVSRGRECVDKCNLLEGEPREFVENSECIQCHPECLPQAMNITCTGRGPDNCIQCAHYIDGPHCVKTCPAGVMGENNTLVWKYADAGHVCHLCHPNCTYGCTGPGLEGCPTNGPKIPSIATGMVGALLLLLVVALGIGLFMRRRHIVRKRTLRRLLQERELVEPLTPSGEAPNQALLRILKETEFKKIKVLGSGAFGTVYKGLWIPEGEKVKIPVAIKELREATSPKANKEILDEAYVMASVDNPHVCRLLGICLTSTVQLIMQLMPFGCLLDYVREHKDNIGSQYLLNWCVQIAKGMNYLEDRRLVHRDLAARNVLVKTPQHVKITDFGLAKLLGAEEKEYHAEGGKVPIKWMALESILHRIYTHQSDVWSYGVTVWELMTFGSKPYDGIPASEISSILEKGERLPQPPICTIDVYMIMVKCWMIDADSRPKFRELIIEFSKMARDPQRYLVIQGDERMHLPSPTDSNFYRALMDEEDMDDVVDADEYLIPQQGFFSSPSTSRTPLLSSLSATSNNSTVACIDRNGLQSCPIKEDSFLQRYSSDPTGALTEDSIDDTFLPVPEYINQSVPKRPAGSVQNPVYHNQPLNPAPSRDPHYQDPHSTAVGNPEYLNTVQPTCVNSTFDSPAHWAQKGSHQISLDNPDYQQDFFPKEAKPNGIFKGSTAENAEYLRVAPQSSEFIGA

NS(=O)(=O)c1ccc(CCNC(=S)Nc2ccc3ncnc(Nc4ccc(OCc5cccc(F)c5)c(Cl)c4)c3c2)cc1
IC50 [1]: 66.7 nM
IC50 [2]: 28.4 nM
IC50 (A-431): 5770 nM
IC50 (A549 [3]): 6630 nM
IC50 (NCI-H1975 [4]): 5160 nM

CC(=O)Nc1nnc(S(N)(=O)=O)s1
Activity (NCI-H1975 [5]): Active

C=CC(=O)Nc1cc(Nc2nccc(-c3cn(C)c4ccccc34)n2)c(OC)cc1N(C)CCN(C)C [OSIMERTINIB]
IC50 (L02): > 40000 nM

COc1cc2ncnc(Nc3ccc(F)c(Cl)c3)c2cc1OCCCCC(=O)Nc1ccc(S(N)(=O)=O)cc1
IC50 [1]: 61.9 nM
IC50 [2]: 18.3 nM
IC50 (A-431): 5020 nM
IC50 (A549 [3]): 15500 nM
IC50 (NCI-H1975 [4]): 35600 nM

NS(=O)(=O)c1ccc(CCNC(=S)Nc2ccc3ncnc(Nc4cccc(C(F)(F)F)c4)c3c2)cc1
IC50 [1]: 93.4 nM
IC50 [2]: 42.6 nM
IC50 (A-431): 16800 nM
IC50 (Carbonic anhydrase 9 [7]): 313 nM
IC50 (A549 [3]): 9050 nM
IC50 (Carbonic anhydrase 2): 241 nM
IC50 (NCI-H1975 [4]): 4250 nM

COc1cc2ncnc(Nc3ccc(F)c(Cl)c3)c2cc1OCCCN1CCOCC1 [GEFITINIB]
Activity (NCI-H1975 [8]): 0.61%
Activity (NCI-H1975 [9]): 33.72%
Activity (NCI-H1975 [10]): 47.52%
viability at 2 µM (NCI-H1975 [11]): 86.2%
Activity (NCI-H1975 [12]): 5.44%
Activity (NCI-H1975 [13]): 7.78%
Activity (NCI-H1975 [14]): 18.76%

COc1cc2ncnc(Nc3cccc(C(F)(F)F)c3)c2cc1OCCCCC(=O)Nc1ccc(S(N)(=O)=O)cc1
IC50 (A549 [15]): 2210 nM
Activity (NCI-H1975 [8]): 2.19%
IC50 (L02): > 40000 nM
IC50 [1]: 9.2 nM
Activity (NCI-H1975 [16]): Dose-Dependent Effect
Activity (NCI-H1975 [9]): 47.44%
Activity (NCI-H1975 [17]): Dose-Dependent Effect
IC50 [2]: 27 nM
viability at 5 µM (NCI-H1975 [18]): 56%
IC50 (NCI-H1975 [6]): 1050 nM
Activity (NCI-H1975 [19]): 17.9%
inhibition [20]: Dose-Dependent Effect
Activity (NCI-H1975 [10]): 36.98%
viability at 2 µM (NCI-H1975 [11]): 68.4%
IC50 (A-431): 4040 nM
Activity (NCI-H1975 [21]): 3.4%
IC50 (Carbonic anhydrase 9 [7]): 115 nM
Activity (Carbonic anhydrase 9 [22]): Dose-Dependent Effect
IC50 (A549 [3]): 6540 nM
inhibition [23]: Dose-Dependent Effect
Activity (NCI-H1975 [24]): Dose-Dependent Effect
Activity (NCI-H1975 [12]): 7.8%
Activity (NCI-H1975 [25]): 17.21%
Activity (NCI-H1975 [26]): 27.94%
IC50 (Carbonic anhydrase 2): 278 nM
Activity (NCI-H1975 [27]): 14.1%
IC50 (NCI-H1975 [4]): 1940 nM
Activity (NCI-H1975 [28]): 54.85%
Activity (NCI-H1975 [29]): Dose-Dependent Effect
Activity (NCI-H1975 [30]): 26.6%
Activity (NCI-H1975 [13]): 21.6%
inhibition [31]: Dose-Dependent Effect
Activity (NCI-H1975 [14]): 15.58%

COc1cc2ncnc(Nc3ccc(Cl)c(C(F)(F)F)c3)c2cc1OCCCCC(=O)Nc1ccc(S(N)(=O)=O)cc1
IC50 [1]: 37.5 nM
IC50 [2]: 13.7 nM
IC50 (A-431): 3910 nM
IC50 (Carbonic anhydrase 9 [7]): 224 nM
IC50 (A549 [3]): 9270 nM
IC50 (Carbonic anhydrase 2): 356 nM
IC50 (NCI-H1975 [4]): 3220 nM

NS(=O)(=O)c1ccc(NC(=S)Nc2ccc3ncnc(Nc4cccc(C(F)(F)F)c4)c3c2)cc1
IC50 [1]: 135 nM
IC50 [2]: 51.2 nM
IC50 (A-431): 21700 nM
IC50 (Carbonic anhydrase 9 [7]): 578 nM
IC50 (A549 [3]): 10100 nM
IC50 (Carbonic anhydrase 2): 526 nM
IC50 (NCI-H1975 [4]): 7590 nM
